From ChEMBL document CHEMBL1129263, “Structure-activity relationships of (E)-3-(1,4-benzoquinonyl)-2-[(3-pyridyl)-alkyl]-2-propenoic acid derivatives that inhibit both 5-lipoxygenase and thromboxane A2 synthetase” (J Med Chem, 1996)

Legend:
Rattus norvegicus [1] = species: Rattus norvegicus; test: In vitro inhibition of Leukotriene B4 (LTB4) production in glycogen-induced peritoneal cells of rat; format: functional, cell-based
Summary of the method: (§1)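 Glycogen-elicited rat peritoneal leukocytes in Ca²⁺/Mg²⁺-free HBSS (5 × 10⁶ cells/mL; 5 × 10⁵ cells per aliquot). Cells were preincubated 5 min at 37 °C with compound or vehicle (0.1% DMSO/0.1% BSA), then stimulated with A23187 (4 µM, 10 min, 37 °C). The reaction was stopped with BW755C (100 µM). Supernatant LTB₄, TXB₂ and PGE₂ were measured by RIA. Points were run in duplicate; IC₅₀ by probit.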

Rattus norvegicus [2] = species: Rattus norvegicus; test: In vitro inhibition of Thromboxane B2 (TXB2) production in glycogen-induced peritoneal cells of rat; format: functional, cell-based; summary of the method: as §1
Rattus norvegicus [3] = species: Rattus norvegicus; test: Compound was evaluated in Vitro in glycogen induced peritoneal cells of rats(GPEC) for the inhibition of Prostaglandin E2 (PGE2) production at 0.1-1 uM; format: functional, cell-based; summary of the method: as §1
Rattus norvegicus [4] = species: Rattus norvegicus; test: Compound was evaluated in Vitro in glycogen induced peritoneal cells of rats(GPEC) for the inhibition of Leukotriene B4 (LTB4) production; format: functional, cell-based; summary of the method: as §1
[5] = in vitro activities of TXB2 in human platelets; format: functional
Summary of the method: (§2)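 Washed human platelets in Tris-HCl-saline, pH 7.4, with 10 µM indomethacin (3 × 10⁸ cells/mL). Platelets were preincubated 5 min at 25 °C with compound or vehicle, then given PGH₂ (1 µg/mL, 3 min, 25 °C). The reaction was stopped with citrate/ethanol. Supernatant TXB₂ was measured by RIA. Duplicate points; IC₅₀ by probit.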

Homo sapiens [6] = species: Homo sapiens; test: In vitro inhibition of LTB4 production in human neutrophils; format: functional
Summary of the method: (§3)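 Human blood neutrophils were isolated by dextran sedimentation and Percoll gradient and held in Ca²⁺/Mg²⁺-free HBSS (1 × 10⁶ cells/mL). Cells were preincubated 5 min at 37 °C with compound or vehicle (0.1% DMSO/0.1% BSA), then stimulated with A23187 (4 µM, 10 min). Supernatant LTB₄ was measured by RIA. Duplicate points; IC₅₀ by probit.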

[7] = in vitro activities of TXB2 in human whole blood; format: functional, tissue-based
Summary of the method: (§4)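 Fresh heparinized (10 U/mL) human volunteer blood, 0.4 mL aliquots. Blood was preincubated 5 min at 37 °C with compound or vehicle (0.1% DMSO/0.1% BSA), then challenged with A23187 (40 µM, 20 min, 37 °C). Plasma LTB₄ and TXB₂ were measured by RIA. Duplicate points; IC₅₀ by probit.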

Homo sapiens [8] = species: Homo sapiens; test: In vitro inhibition of LTB4 production in human whole blood; format: functional; summary of the method: as §4
Rattus norvegicus [9] = species: Rattus norvegicus; test: Compound was evaluated in Vitro in glycogen induced peritoneal cells of rats(GPEC) for the inhibition of Prostaglandin E2 (PGE2) production at 0.1-100 uM; format: functional, cell-based; summary of the method: as §1
Rattus norvegicus [10] = species: Rattus norvegicus; test: Compound was evaluated in Vitro in glycogen induced peritoneal cells of rats(GPEC) for the inhibition of Prostaglandin E2 (PGE2) production at 0.1-10 uM; format: functional, cell-based; summary of the method: as §1
Homo sapiens [11] = species: Homo sapiens; test: Inhibitory activity of the compound against Thromboxane TXB2 production in human whole blood; format: functional; summary of the method: as §4
Homo sapiens [12] = species: Homo sapiens; test: Inhibitory activity of the compound against leukotriene (LT) B4 production in human whole blood; format: functional; summary of the method: as §4
Homo sapiens [13] = species: Homo sapiens; test: Inhibitory activity of the compound against Thromboxane TXB2 production in human blood platelets; format: functional; summary of the method: as §2
Homo sapiens [14] = species: Homo sapiens; test: Inhibitory activity of the compound against leukotriene (LT) B4 production in human neutrophils; format: functional; summary of the method: as §3

With `CCOC1=C(C)C(=O)C(/C=C(\CCCCCc2cccnc2)C(=O)O)=C(C)C1=O` the IC50 (Rattus norvegicus [1]) was 4400 nM, the IC50 (Rattus norvegicus [2]) was 320 nM and the IC50 (Rattus norvegicus [3]) was 100 µM.
With `COc1c(C)c(O)c(/C=C(\CCCCCc2cccnc2)C(=O)O)c(C)c1O` the IC50 (Rattus norvegicus [4]) was 4.9 mM, the IC50 [5] was 1900 nM and the IC50 (Homo sapiens [6]) was 1900 nM. For the same molecule, the IC50 (Rattus norvegicus [1]) was 4900 nM, the IC50 [7] was 3 µM and the IC50 (Rattus norvegicus [2]) was 400 nM. The IC50 (Homo sapiens [8]) was greater than 100 µM.
Work on `CCCCCCCOC1=C(C)C(=O)C(/C=C(\CCCCCc2cccnc2)C(=O)O)=C(C)C1=O` yielded an IC50 (Rattus norvegicus [1]) of 3200 nM, an IC50 (Rattus norvegicus [2]) of 160 nM and an IC50 (Rattus norvegicus [3]) greater than 100 µM.
With `COC1=C(C)C(=O)C(C)=C(/C=C(\CCCCCc2cccnc2)C(=O)O)C1=O` the IC50 (Rattus norvegicus [9]) was greater than 100 µM, the IC50 (Rattus norvegicus [1]) was 540 nM and the IC50 (Rattus norvegicus [2]) was 180 nM.
Molecule `COC1=C(/C=C(\CCCCCc2cccnc2)C(=O)O)C(=O)C(C)=CC1=O` has an IC50 (Rattus norvegicus [1]) of 750 nM and an IC50 (Rattus norvegicus [2]) of 500 nM.
`CCCCOC1=C(C)C(=O)C(C)=C(/C=C(\CCCc2cccnc2)C(=O)O)C1=O` showed an IC50 (Rattus norvegicus [1]) of 1800 nM and an IC50 (Rattus norvegicus [2]) of 890 nM.
`COC1=C(C)C(=O)C(/C=C(\CCCc2cccnc2)C(=O)O)=C(C)C1=O` gave an IC50 (Rattus norvegicus [10]) of 100 µM, an IC50 (Rattus norvegicus [1]) of 3200 nM and an IC50 (Rattus norvegicus [2]) of 480 nM.
Work on `CCOC1=C(C)C(=O)C(C)=C(/C=C(\CCCCCc2cccnc2)C(=O)O)C1=O` yielded an IC50 (Rattus norvegicus [9]) of 100 µM, an IC50 (Rattus norvegicus [1]) of 840 nM and an IC50 (Rattus norvegicus [2]) of 120 nM.
`COC1=C(OC)C(=O)C(/C=C(\CCCCCc2cccnc2)C(=O)O)=C(C)C1=O` showed an IC50 (Rattus norvegicus [10]) greater than 100 µM, an IC50 (Rattus norvegicus [1]) of 11700 nM and an IC50 (Rattus norvegicus [2]) of 410 nM.
`CC1=C(/C=C(\CCCCCc2cccnc2)C(=O)O)C(=O)C(OCC2CCCCC2)=C(C)C1=O` showed an IC50 (Rattus norvegicus [10]) greater than 100 µM, an IC50 (Rattus norvegicus [1]) of 270 nM and an IC50 (Rattus norvegicus [2]) of less than 100 nM.
`COC1=C(C)C(=O)C(/C=C(\CCCCc2cccnc2)C(=O)O)=C(C)C1=O` gave an IC50 (Rattus norvegicus [10]) greater than 100 µM, an IC50 (Rattus norvegicus [1]) of 1400 nM and an IC50 (Rattus norvegicus [2]) of 90 nM.
Work on `COC1=C(C)C(=O)C(C)=C(/C=C(\CCCCCCc2cccnc2)C(=O)O)C1=O` yielded an IC50 (Rattus norvegicus [1]) of 180 nM, an IC50 (Rattus norvegicus [2]) of less than 100 nM and an IC50 (Rattus norvegicus [3]) of 100 µM.
Work on `CCCCOC1=C(C)C(=O)C(C)=C(/C=C(\CCCCCc2cccnc2)C(=O)O)C1=O` yielded an IC50 (Rattus norvegicus [1]) of 1000 nM, an IC50 (Rattus norvegicus [2]) of less than 100 nM and an IC50 (Rattus norvegicus [3]) of 100 µM.
Work on `CCCCCCCOC1=C(C)C(=O)C(C)=C(/C=C(\CCCCCc2cccnc2)C(=O)O)C1=O` yielded an IC50 (Rattus norvegicus [1]) of 270 nM and an IC50 (Rattus norvegicus [2]) of less than 100 nM.
Molecule `COC1=C(/C=C(\CCCCCCc2cccnc2)C(=O)O)C(=O)C(C)=C(C)C1=O` has an IC50 (Rattus norvegicus [1]) of 220 nM and an IC50 (Rattus norvegicus [2]) of 420 nM.
In the case of `COc1c(O)c(C)c(C)c(O)c1/C=C(\CCCCCc1cccnc1)C(=O)O`, the IC50 (Rattus norvegicus [10]) is reported as greater than 100 µM, the IC50 (Rattus norvegicus [1]) is reported as 2100 nM and the IC50 (Rattus norvegicus [2]) is reported as 140 nM.
Molecule `CC(c1cc2ccccc2s1)N(O)C(N)=O` (centres undefined) [ZILEUTON] has an IC50 (Homo sapiens [11]) greater than 100 µM and an IC50 (Homo sapiens [12]) of 1300 nM.
Molecule `COC1=C(C)C(=O)C(/C=C(\CCCCCCc2cccnc2)C(=O)O)=C(C)C1=O` has an IC50 (Rattus norvegicus [10]) of 100 µM, an IC50 (Rattus norvegicus [1]) of 590 nM and an IC50 (Rattus norvegicus [2]) of 120 nM.
For `COc1c(C)c(O)c(C)c(/C=C(\CCCCCc2cccnc2)C(=O)O)c1O`, the IC50 (Rattus norvegicus [10]) was greater than 100 µM, the IC50 (Rattus norvegicus [1]) was greater than 3000 nM and the IC50 (Rattus norvegicus [2]) was 1500 nM.
`O=C(O)/C=C/c1ccc(Cn2ccnc2)cc1` [OZAGREL] showed an IC50 (Homo sapiens [11]) of less than 0.1 µM, an IC50 (Homo sapiens [12]) greater than 100000 nM and an IC50 (Homo sapiens [13]) of 1900 nM. The IC50 (Homo sapiens [14]) was greater than 100 µM.
`COC1=C(/C=C(\CCCCCc2cccnc2)C(=O)O)C(=O)C(C)=C(C)C1=O` showed an IC50 (Rattus norvegicus [1]) of 170 nM and an IC50 (Rattus norvegicus [2]) of 110 nM.
With `COC1=C(C)C(=O)C(/C=C(\CCCCCc2cccnc2)C(=O)O)=C(C)C1=O` the IC50 (Rattus norvegicus [4]) was 0.82 mM, the IC50 [5] was 390 nM and the IC50 (Homo sapiens [6]) was 900 nM. For the same molecule, the IC50 (Rattus norvegicus [1]) was 820 nM, the IC50 [7] was 3.2 µM and the IC50 (Rattus norvegicus [2]) was 70 nM. The IC50 (Homo sapiens [8]) was 5.8 µM.
